The IC50 is the concentration that gives 50% inhibition. In general, pEC50 refers to the EC50 on a negative log10 scale, so that one unit is a factor of ten. The low end stands for a high EC50, the high end for a low EC50. What is called MIC is the smallest concentration in the dilution series that meets the test's criterion for growth inhibition. For orientation: Cmax means the peak of the concentration-time curve. A word on the logP: it is a log measure of how a compound divides between an organic and an aqueous phase. Read a high logP as a more lipophilic compound. What is called bioavailability is the share of a dose that reaches the circulation, judged against a reference dose that is usually intravenous. A higher bioavailability goes with much systemic uptake. As a reminder, the clearance is a measure of how efficiently the substance is removed, as volume per time. What is called Tmax is the time at which the peak concentration occurs. The term half-life denotes the time in which the quantity being followed falls by half. The low end stands for rapid decline, the high end for slow decline. The pIC50 is −log10 of the IC50, conventionally taken in molar units. Low values mean a high IC50, high ones a low IC50.

Results on nine compounds are retold here after ChEMBL document CHEMBL1148348, “New manzamine alkaloids from an Indo-Pacific sponge. Pharmacokinetics, oral availability, and the significant activity of several manzamines against HIV-I, AIDS opportunistic infections, and inflammatory diseases” (J Med Chem, 2004).

Series [1] concerns Staphylococcus aureus. The series can be described thus: Inhibitory concentration against Staphylococcus aureus; Not active. The series is classed as functional, organism-based.
Series [2] relates to Staphylococcus aureus. Kind of series: Inhibitory concentration against methicillin-resistant Staphylococcus aureus; Not active. It counts as functional, organism-based.
Series [3] concerns Cryptococcus neoformans. Kind of series: Inhibitory concentration against Cryptococcus neoformans; Not active. The series is classed as functional, organism-based.
The test system of series [4] is Mycobacterium intracellulare. The series can be described thus: Inhibitory concentration against Mycobacterium intracellular; Not active. The series is classed as functional, organism-based.
The subject of series [5] is Human immunodeficiency virus 1. Kind of series: Effective concentration against HIV-1. The series is classed as functional, organism-based.
Series [6] concerns Mycobacterium intracellulare. Kind of series: Minimal inhibitory concentration against Mycobacterium intracellular; Range is 0.5-6.25 ug/mL. It counts as functional.
Series [7] deals with Staphylococcus aureus. The series can be described thus: Inhibitory concentration against Staphylococcus aureus. The series is classed as functional, organism-based.
Series [8] can be described thus: Cmax in rats. The series is classed as ADME, organism-based. The note with it: rat, in vivo.
The test system of series [9] is Staphylococcus aureus. The series can be described thus: Minimal inhibitory concentration against methicillin-resistant Staphylococcus aureus; Range is 0.5-6.25 ug/mL. It counts as functional.
Series [10] relates to Staphylococcus aureus. Kind of series: Inhibitory concentration against methicillin-resistant Staphylococcus aureus. The series is classed as functional, organism-based.
Series [11] in a line: Partition coefficient (logP). It counts as physicochemical. The note with it: octanol/water.
The nature of series [12]: Apparent volume of distribution at 10 mg/kg in rat upon intravenous administration. As to conditions: in vivo. The series is classed as ADME, organism-based. Further details: dose 10 mg/kg, route intravenous. The essentials:
(§1)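 Male Sprague-Dawley rats (280-320 g), jugular/carotid cannulated the day before, fasted until 12 h post-dose. Given 10 mg/kg iv as a 5 min jugular infusion, approx. 3 mg/mL in 10% v/v ethanol/50 mM tartrate buffer pH 3.0. Carotid blood sampled over 96 h; plasma by validated HPLC/MS (LOQ 10 ng/mL). Parameters estimated from mean plasma concentrations, n = 3.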

Series [13] is described as follows: Oral bioavailability in rat. It counts as ADME, organism-based. As to conditions: in vivo.
Series [14] concerns Staphylococcus aureus. The series can be described thus: Minimal inhibitory concentration against Staphylococcus aureus; Range is 0.5-6.25 ug/mL. It counts as functional.
Series [15] has as its system Cryptococcus neoformans. Kind of series: Inhibitory concentration against Cryptococcus neoformans. The series is classed as functional, organism-based.
The nature of series [16]: Plasma clearance at 10 mg/kg in rat upon intravenous administration. The series is classed as ADME, organism-based. On the set-up: dose 10 mg/kg, route intravenous. The essentials:
as §1

A short description of series [17]: Tmax in rats. It counts as ADME, organism-based. The note with it: rat, in vivo.
Series [18] deals with Mycobacterium intracellulare. Kind of series: Inhibitory concentration against Mycobacterium intracellular. The series is classed as functional, organism-based.
A short description of series [19]: Half-life at 10 mg/kg in rat upon intravenous administration. It counts as ADME, organism-based. Further details: dose 10 mg/kg, route intravenous. The note with it: in vivo. A digest of the protocol: as §1
The species named for series [20] is Rattus norvegicus. The series can be described thus: Inhibitory activity against superoxide anion generation in rat neonatal brain microglia cells. The series is classed as functional, cell-based. The essentials: (§2)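 Rat neonatal brain microglia stimulated with phorbol ester. Release of superoxide anion or thromboxane B2 is measured, and inhibition is expressed as IC50.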

Series [21] can be described thus: Inhibitory activity against thromboxane B2. Further details: species or system Rattus norvegicus. A digest of the protocol: as §2
The species named for series [22] is Rattus norvegicus. Kind of series: Concentration for 50% increase in lactate dehydrogenase release in rat neonatal brain microglia cells. The series is classed as functional. A digest of the protocol: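 Lactate dehydrogenase released from rat neonatal brain microglia serves as the marker of cell toxicity. The value is expressed as LDH50.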

pEC50, pIC50: −log10 of the molar value. ≈ marks a conversion by molar mass, not a printed value.

On to `Oc1cccc2c3cc[nH]c(C4=C[C@]56CC/C=C\CCCCN7CC[C@@H]4[C@]4(C[C@@H]8/C=C\CCC[C@@H](O5)N8[C@H]46)C7)c-3nc12` [12,28-OXA-8-HYDROXY-MANZAMINE A], for which the IC50 result (in the series with Staphylococcus aureus [1]; in the series on Staphylococcus aureus [2]; in the series on Cryptococcus neoformans [3]; in series [4]) was “Not Active” each time.
Regarding `O=CC1=C[C@@]2(O)CC/C=C\CCCCN3CC[C@@H]1[C@]1(C[C@@H]4/C=C\CCCCN4[C@H]12)C3` [IRCINAL], the half-inhibitory concentration (IC50) entry (in the series with Staphylococcus aureus [1]; in the series on Staphylococcus aureus [2]; with Cryptococcus neoformans [3]; in [4]) was “Not Active” each time.
With `O=C1CCCN2[C@@H](CC1)C[C@]13CN4CCCC/C=C\CC[C@](O)(C=C(c5nccc6c5[nH]c5c(O)cccc56)C1CC4)[C@H]23` (stereo partly specified) [MANZAMINE F], the IC50 entry in the series on Staphylococcus aureus [1] and with Staphylococcus aureus [2] was “Not Active” each time.
With `OC1=C[C@@]2(O)CC/C=C\CCCCN3CC[C@@H]1[C@]1(C[C@@H]4/C=C\CCCCN4[C@H]12)C3` [IRCINOL A], the IC50 entry in the series on Staphylococcus aureus [1] and in the series with Cryptococcus neoformans [3] was “Not Active” each time.
In [5], `Cc1cn([C@H]2C[C@H](N=[N+]=[N-])[C@@H](CO)O2)c(=O)[nH]c1=O` [ZIDOVUDINE] showed a pEC50 of 8.40.
As to `O[C@]12C=C(c3[nH]ccc4c5ccccc5nc3-4)[C@@H]3CCN(CCCC/C=C\CC1)C[C@@]31C[C@@H]3/C=C\CCCCN3[C@H]12` [MANZAMINE], the MIC (in series [6]; in the series on Staphylococcus aureus [9]; against Staphylococcus aureus [14]) was < 6.25 µg/mL in each case. The half-maximal inhibitory concentration (IC50) was found to be 0.5 µg/mL (≈ 0.911 µM) in the series with Staphylococcus aureus [7], 0.7 µg/mL (≈ 1.28 µM) with Staphylococcus aureus [10], 3 µg/mL (≈ 5.47 µM) in the series with Cryptococcus neoformans [15] and 0.35 µg/mL (≈ 0.638 µM) in [18]. Moreover, in series [8], the maximum concentration (Cmax) turned out to be 1070 ng/mL. The logP in [11] worked out at 8.34. Further, the Vd in series [12] is 23.7 L/kg. Also, the pEC50 in [5] was 5.38. The compound further returned a bioavailability in series [13] of 20.6%. This compound also came in with a clearance in series [16] of 5.1 mL/min/kg. In [17], the Tmax stood at 10 h. The same compound showed a half-life in [19] of 2.24 days.
As for `O=C1CCCN2[C@@H](CC1)C[C@]13CN4CCCC/C=C\CC[C@](O)(C=C(c5nccc6c5[nH]c5ccccc56)C1CC4)[C@H]23` (stereo partly specified) [MANZAMINE E], the 50% inhibitory concentration (IC50) entry in the series with Staphylococcus aureus [1], in the series with Staphylococcus aureus [2] and in the series with Cryptococcus neoformans [3] was “Not Active” each time.
As for `Oc1cccc2c1[nH]c1c(C3=C[C@@]4(O)CC/C=C\CCCCN5CC[C@@H]3[C@]3(CC6/C=C\CCCCN6[C@H]34)C5)nccc12` (stereo partly specified), the pIC50 (in the series filed under Rattus norvegicus [20]; in series [21]) was < 4.52 each time. The MIC (in [6]; in the series with Staphylococcus aureus [14]) was < 6.25 µg/mL throughout. In the series filed under Rattus norvegicus [22], the LDH50 is >30 µM.
For the compound `C1=C(c2[nH]ccc3c4ccccc4nc2-3)[C@@H]2CCN3CCCC/C=C\CC[C@]14O[C@@H]1CCC/C=C\[C@H]5C[C@@]2(C3)[C@H]4N51` [12,28-OXAMANZAMINE A], the IC50 result (in the series with Staphylococcus aureus [1]; with Staphylococcus aureus [2]; with Cryptococcus neoformans [3]; in series [4]) was “Not Active” each time. The pEC50 in series [5] was 4.65.
